Rows were chosen to be rich in hits. Some 2.5% of all compounds tested hit in one or more screens of this group.
rCAG RNA binder – binders of r(CAG) RNA repeats, primary screen, biochemical, fluorescence; r(CAG) RNA repeat, TO-PRO-1 dye displacement fluorescence; inhibition, % at 3 µM; 370,000 compounds, 1.3% hits; AID 651821, 2012;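 active = inhibition above the plate cutoff, the mean of all test compounds on that plate plus 3 SD, cut at about 35% in these data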;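 also: 0% = DMSO alone and 100% = 100 µM mitoxantrone as full dye displacement; higher means more dye released from RNA so lower well fluorescence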
SIAE inh – human SIAE inhibitors, primary screen, biochemical, fluorescence polarization, FP-Rh probe, 1536-well HTS; inhibition, % at 9.66 µM; 370,000 compounds, 0.69% hits; AID 1053197, 2014; SIAE FP-Rh probe binding;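 active = inhibition above a cutoff: mean of compounds within the control limits plus 3 SD of those, cut at about 17% in these data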;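 also: 0% = plate median of compound wells and 100% = probe without SIAE protein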
mABHD4 FP – ABHD4 inhibitors, primary screen, biochemical, fluorescence polarization, mouse; purified mABHD4, FP-Rh probe fluorescence polarization; AID 720543, 2013; 370,000 compounds, 0.54% hits; inhibition, % at 8.92 µM;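 active = inhibition exceeding the mean over every tested compound plus 3 SD, cut at about 30% in these data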;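 also: 0% = plate median of compound wells and 100% = S159A mutant with DMSO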
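Assay system: Wild-type mouse ABHD4 protein | Medium: HEPES pH 7.0 buffer, 150 mM NaCl, 0.01% Pluronic F-127 | Incubation: Enzyme–compound pre-incubation 45 min, then probe 60 min, both 25 °C | Technique: Fluorescence polarization with parallel and perpendicular emission, 525/598 nm | Evaluation: % inhibition of FP-Rh probe binding versus controls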
HTRA1 inh – HTRA1 serine protease inhibitors, primary screen, biochemical, fluorescence polarization, HTS; Q92743; recombinant HTRA1, FP-rhodamine activity-based probe; inhibition, % at 5.96 µM; 340,000 compounds, 0.5% hits; AID 504803, 2011; in the data active = inhibition above about 36%;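 also: 0% = enzyme with DMSO and 100% = wells lacking enzyme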
Target sequence (Q92743 whole entry, looked up): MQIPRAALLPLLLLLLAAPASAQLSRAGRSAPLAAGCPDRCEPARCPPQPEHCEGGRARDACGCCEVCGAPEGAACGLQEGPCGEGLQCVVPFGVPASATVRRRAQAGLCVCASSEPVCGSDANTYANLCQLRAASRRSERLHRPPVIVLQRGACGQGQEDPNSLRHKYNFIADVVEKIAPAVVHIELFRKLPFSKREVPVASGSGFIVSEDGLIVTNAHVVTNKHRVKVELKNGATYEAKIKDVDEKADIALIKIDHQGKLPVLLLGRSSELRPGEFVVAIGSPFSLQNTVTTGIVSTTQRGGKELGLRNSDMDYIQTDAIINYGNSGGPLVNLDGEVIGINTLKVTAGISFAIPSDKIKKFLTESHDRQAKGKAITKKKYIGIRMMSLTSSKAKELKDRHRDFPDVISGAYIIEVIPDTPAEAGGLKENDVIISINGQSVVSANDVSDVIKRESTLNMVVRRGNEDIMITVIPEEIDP
TCR CD3 inh – inhibitors of human TCR-CD3 interaction, primary screen, biochemical, fluorescence, TAMRA-labeled TCR probe; T-cell receptor (TCR); inhibition, % at 9.4 µM; 360,000 compounds, 0.37% hits; AID 651800, 2012; in the data active = inhibition above about 19%;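 also: recombinant mutant TCR 2C K166C tagged with TAMRA read by polarization; 0% = receptor in buffer alone and 100% = receptor with positive control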
SIAE inh conf – human SIAE inhibitors, retest, confirmation, biochemical, fluorescence polarization, FP-Rh probe, triplicate. shares compounds with SIAE inh. SIAE FP-Rh activity-based probe. inhibition, % at 9.66 µM. 2,300 compounds, 13% hits. AID 1117263, 2014;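 active = mean inhibition of the replicates above the hit cutoff set in the primary screen, cut at about 17% in these data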;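 also: 0% = SIAE with DMSO and probe and 100% = probe without SIAE; inhibitors lower polarization as more probe stays unbound to SIAE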
Starred values were filed as active, the others as inactive; . = no result shown.

SMILES	rCAG RNA binder	SIAE inh	mABHD4 FP	HTRA1 inh	TCR CD3 inh	SIAE inh conf
O=C(O)C1(c2ccccc2)CCN(S(=O)(=O)c2ccc(F)c(F)c2)CC1	0.0	19.7*	5.7	-0.6	-4.5	4.4
CCN(CC)CCOc1nc(C)nc2c1oc1ccccc12	-1.1	17.7*	0.4	-3.3	0.1	2.7
COc1ccc(Cc2nnc(N)s2)cc1	0.2	17.2*	3.1	-3.3	-4.8	-8.0
CCCC1Cc2c(sc3ncnc(N)c23)CO1 (centres undefined)	1.9	-13.2	4.3	-1.5	3.4	.
COc1ccccc1NC(=S)NCCc1ccc(S(N)(=O)=O)cc1	-2.5	1.9	2.5	-2.5	4.8	.
O=C(COC(=O)C1CCCN1C(=O)c1cccs1)c1ccccc1 (centres undefined)	0.3	17.2*	-0.4	-0.2	-2.8	-5.6
Cc1ccc(N=C(NO)c2nonc2N)cc1	0.8	40.6*	-1.5	5.6	-1.8	-1.4
O=C(Nc1nc(-c2cccnc2)cs1)c1cccc([N+](=O)[O-])c1	1.6	-4.2	-1.8	-1.1	-2.6	.
Cc1cccc(NC2=C(NC(=O)c3ccccc3)C(=O)c3ccccc3C2=O)c1	7.0	13.4	15.4	9.3	6.7	.
COc1ccccc1C(=O)N(C)c1nnc(-c2ccccc2)s1	0.1	-9.5	-14.8	-6.0	1.5	.
COc1cc(NC(=O)c2ccccc2F)c(OC)cc1NC(=O)CN1CCOCC1	-5.7	17.1*	4.7	-5.9	-0.4	3.1
O=C(NC(Cc1c[nH]c2ccccc12)C(=O)O)c1ccccc1 (centres undefined)	1.4	6.8	0.8	1.9	-0.4	.
CCOc1cc(N2CCOCC2)c(OCC)cc1NC(=O)c1ccc(-n2ccnc2)c([N+](=O)[O-])c1	-6.0	1.4	1.2	5.8	5.5	.
Cc1c(Cl)cccc1NC(=S)N1CCc2ccccc2C1	-0.2	4.3	0.3	-5.2	1.7	.
O=C1CS/C(=N\N=C\c2ccco2)N1c1ccccc1	13.8	9.6	18.6	12.3	9.9	.
CCOC(=O)c1ccc2c(c1)n(CC)c(/C=C/Nc1ccccc1)[n+]2CC	5.2	17.9*	2.4	-1.3	-5.6	5.3
CN(C)CCC(=O)N1c2ccccc2Sc2ccc(C(F)(F)F)cc21	-3.9	5.2	7.4	-8.6	-0.6	.
Cc1ccc(S(=O)(=O)N/N=C\c2cn(CC(N)=O)c3ccccc23)cc1C	24.6	23.1*	9.1	4.3	7.0	6.7
COc1ccccc1NC(=O)c1ccc(-n2ccnc2)c([N+](=O)[O-])c1	3.5	24.3*	5.3	4.0	-3.2	7.9
CC(=O)c1cccc(N(C(=O)c2ccco2)C(C(=O)NC2CCCCC2)c2ccc(C)o2)c1 (centres undefined)	-0.3	19.3*	-1.1	1.7	-1.5	-7.8
CC(C(Sc1ccccc1N)c1ccccc1)[N+](=O)[O-] (centres undefined)	4.8	17.1*	11.3	-0.8	-4.3	9.5
COc1ccc2cc(C(=O)N/N=C/c3cc(OC)c(OC)c(OC)c3)[nH]c2c1	1.9	27.9*	9.0	0.4	3.2	-9.5
N#Cc1c(N)[nH]c(=S)c(C#N)c1-c1ccccc1	5.3	-11.1	-2.3	-0.4	-5.4	.
CC(OC(=O)c1ccc(Cl)nc1)C(=O)N1CCc2ccccc21 (centres undefined)	0.1	18.7*	-1.6	0.1	-4.8	2.3
COc1cc(C2C3=C(CCCC3=O)Nc3[nH]n(-c4ccccc4)c(=O)c32)cc(OC)c1OC (centres undefined)	5.1	7.0	6.6	6.0	9.5	.
COc1ccc(-c2cc(-c3c(O)c(OC)c4occc4c3OC)[nH]n2)cc1	16.1	22.3*	9.5	13.2	-1.0	11.5
